This is an account of results in ChEMBL document CHEMBL3813631, “Design, synthesis, and pharmacological evaluation of JDTic analogs to examine the significance of replacement of the 3-hydroxyphenyl group with pyridine or thiophene bioisosteres” (Bioorg Med Chem, 2016).

Calls of active or inactive are those of the source. The rule behind the calls is not given here.

Assay [1] has as its target Kappa-type opioid receptor (Homo sapiens) (UniProt P41145). Kind of assay: Intrinsic activity at human kappa opioid receptor expressed in CHO cell membrane assessed as increase in [35S]GTPgammaS binding at 10 uM after 1 hr by scintillation counting method. Type of assay: functional, cell membranes. (Binding of GTPγS marks nucleotide exchange on a G protein.)
The target is the same in assay [2]. The assay can be described thus: Antagonist activity at human kappa opioid receptor expressed in CHO cell membrane assessed as inhibition of U69,593-induced [35S]GTPgammaS binding after 1 hr by scintillation counting method. Type of assay: functional, cell membranes. The method, boiled down: (§1)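 Antagonist Ke values were obtained from [35S]GTPγS binding at each opioid receptor. Each value is the mean ± SEM of at least three independent experiments, and each experiment was run in duplicate.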

The subject of assay [3] is CHO. The assay can be described thus: Selectivity ratio of Ke for human delta opioid receptor expressed in CHO cell membrane to Ke for human kappa opioid receptor expressed in CHO cell membrane. Type of assay: cell-based.
For assay [4], the target named is Mu-type opioid receptor (Homo sapiens) (UniProt P35372). The assay can be described thus: Intrinsic activity at human mu opioid receptor expressed in CHO cell membrane assessed as increase in [35S]GTPgammaS binding at 10 uM after 1 hr by scintillation counting method. The assay is classed as functional, cell membranes.
Assay [5] has as its target Delta-type opioid receptor (Homo sapiens) (UniProt P41143). The assay can be described thus: Intrinsic activity at human delta opioid receptor expressed in CHO cell membrane assessed as increase in [35S]GTPgammaS binding at 10 uM after 1 hr by scintillation counting method. Type of assay: functional, cell membranes.
Assay [6] relates to CHO. The assay can be described thus: Selectivity ratio of Ke for human mu opioid receptor expressed in CHO cell membrane to Ke for human kappa opioid receptor expressed in CHO cell membrane. The assay is classed as cell-based.
Assay [7] deals with Mu-type opioid receptor (Homo sapiens) (UniProt P35372). The assay can be described thus: Antagonist activity at human mu opioid receptor expressed in CHO cell membrane assessed as inhibition of DAMGO-induced [35S]GTPgammaS binding after 1 hr by scintillation counting method. The assay is classed as functional, cell membranes. The method, boiled down: as §1
Assay [8] deals with Delta-type opioid receptor (Homo sapiens) (UniProt P41143). The assay can be described thus: Antagonist activity at human delta opioid receptor expressed in CHO cell membrane assessed as inhibition of DPDPE-induced [35S]GTPgammaS binding after 1 hr by scintillation counting method. Type of assay: functional, cell membranes. The method, boiled down:
as §1

Chain of Delta-type opioid receptor (Homo sapiens) (P41143 whole entry): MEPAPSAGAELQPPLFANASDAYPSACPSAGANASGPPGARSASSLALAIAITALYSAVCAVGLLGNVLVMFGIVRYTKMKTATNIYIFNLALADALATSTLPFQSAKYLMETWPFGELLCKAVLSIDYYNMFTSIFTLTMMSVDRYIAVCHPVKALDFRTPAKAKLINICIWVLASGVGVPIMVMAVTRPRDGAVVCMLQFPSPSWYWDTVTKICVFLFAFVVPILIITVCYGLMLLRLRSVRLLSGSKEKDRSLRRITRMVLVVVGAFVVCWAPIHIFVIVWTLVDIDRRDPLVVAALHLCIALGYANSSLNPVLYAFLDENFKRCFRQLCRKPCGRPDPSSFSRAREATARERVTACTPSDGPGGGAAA
Chain of Kappa-type opioid receptor (Homo sapiens) (P41145 whole entry): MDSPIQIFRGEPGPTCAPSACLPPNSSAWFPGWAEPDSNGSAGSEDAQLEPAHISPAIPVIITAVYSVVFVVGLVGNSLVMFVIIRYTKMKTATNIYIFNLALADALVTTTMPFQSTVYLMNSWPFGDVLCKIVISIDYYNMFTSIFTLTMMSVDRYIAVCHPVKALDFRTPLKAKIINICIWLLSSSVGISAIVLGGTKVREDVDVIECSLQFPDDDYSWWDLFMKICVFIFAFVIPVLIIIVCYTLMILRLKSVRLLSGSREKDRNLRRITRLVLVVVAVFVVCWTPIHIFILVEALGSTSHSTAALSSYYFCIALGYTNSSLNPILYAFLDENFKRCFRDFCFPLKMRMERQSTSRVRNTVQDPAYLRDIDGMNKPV
Chain of Mu-type opioid receptor (Homo sapiens) (P35372 whole entry): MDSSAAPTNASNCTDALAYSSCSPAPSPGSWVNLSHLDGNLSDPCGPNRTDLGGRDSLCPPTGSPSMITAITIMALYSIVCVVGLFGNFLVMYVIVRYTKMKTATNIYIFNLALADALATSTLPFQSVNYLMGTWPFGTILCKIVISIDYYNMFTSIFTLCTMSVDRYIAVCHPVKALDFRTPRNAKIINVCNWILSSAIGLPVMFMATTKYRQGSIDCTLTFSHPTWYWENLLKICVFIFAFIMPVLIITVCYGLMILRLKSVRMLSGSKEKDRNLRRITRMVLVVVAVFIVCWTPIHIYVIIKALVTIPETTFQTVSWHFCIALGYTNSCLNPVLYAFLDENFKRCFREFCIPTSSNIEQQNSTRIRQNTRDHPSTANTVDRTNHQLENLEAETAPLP

As to `CC(C)[C@@H](CN1CCC(c2ccccn2)CC1)NC(=O)[C@H]1Cc2ccc(O)cc2CN1`, the Intrinsic activity result in assay [1], in assay [4] and in assay [5] was “inactive” each time. The Ke in assay [2] was 0.43 nM. The Ratio Ke with CHO [3] stood at 1370; in the assay with CHO [6] it was 33.
As for `CC(C)[C@@H](CN1CCC(C)(c2cccnc2)CC1)NC(=O)[C@H]1Cc2ccc(O)cc2CN1`, the Intrinsic activity result in assay [1], in assay [4] and in assay [5] was “inactive” in each case. For the same compound, the Ke in assay [2] is 0.18 nM. The Ratio Ke in the assay on CHO [3] was > 16700; in the assay with CHO [6], 273.
Consider `CC(C)[C@@H](CN1CCC(c2cccnc2)CC1)NC(=O)[C@H]1Cc2ccc(O)cc2CN1`, for which the Intrinsic activity entry in assay [1], in assay [4] and in assay [5] was “inactive” throughout. Also, the Ke in assay [2] stood at 0.51 nM. The figures for the Ratio Ke with CHO [3] and with CHO [6] were 2240 and 89, respectively.
On to `CC(C)[C@@H](CN1CCC(c2ccsc2)CC1)NC(=O)[C@H]1Cc2ccc(O)cc2CN1`, for which the Ke stood at 3.93 nM in assay [7], 0.12 nM in assay [2] and 118 nM in assay [8]. Further, the Intrinsic activity entry in assay [1], in assay [4] and in assay [5] was “inactive” in each case. The Ratio Ke in the assay on CHO [3] is 983; in the assay with CHO [6], 33.
Consider `CC(C)[C@@H](CN1CCC(c2ccccc2)CC1)NC(=O)[C@H]1Cc2ccc(O)cc2CN1`, for which the values for the Ratio Ke in the assay with CHO [3] and in the assay with CHO [6] were 5510 and 77, respectively.
Regarding `CC(C)[C@@H](CN1CCC(c2ccncc2)CC1)NC(=O)[C@H]1Cc2ccc(O)cc2CN1`, the Intrinsic activity result in assay [1], in assay [4] and in assay [5] was “inactive” in each case. Moreover, the Ke in assay [2] stood at 0.51 nM. For the same compound, the Ratio Ke in the assay on CHO [3] worked out at 1350; in the assay on CHO [6], 112.
Turning to `CC(C)[C@@H](CN1CCC(C)(c2ccncc2)CC1)NC(=O)[C@H]1Cc2ccc(O)cc2CN1`, the Intrinsic activity entry in assay [1], in assay [4] and in assay [5] was “inactive” each time. Also, the Ke in assay [2] is 1.75 nM. Moreover, the Ratio Ke with CHO [3] was 1430; with CHO [6] it was 88.
